Shown are actives, neighbours in structure and some others; about 1.5% of the full set was active somewhere.
NR1D1 modulator – modulates human Rev-erb alpha binding to DNA; Rev-erbα–FITC-DNA binding, fluorescence polarization, 90 min; activity, % at 10 µM; P20393; actives 0.79% (n = 370,000);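 active = activity above about 14%, limit read from the data; passing the limit was not always enough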;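 note: 0% = DMSO wells with 35 nM protein and 100% = DMSO wells with 750 nM protein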
HNF4A DNA FP – change in binding of human HNF4 alpha to DNA; HNF4a-FITC DNA binding, fluorescence polarization, 1 h; activity change, % at 10 µM; actives 0.3% (n = 360,000); in the data active = activity change above about 30%, passing the limit was not always enough
aDG glyco act – increases alpha dystroglycan glycosylation | Pro5-aDG cells, alpha-DG glycosylation AlphaScreen (IIH6); 0% Pro5, 100% B10-LARGE cell signal | activation, % at 10 µM | actives 0.22% (n = 360,000);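 active = activation of at least 8% versus controls, or a plate z-score of at least 8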;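 note: Pro5 are CHO cells carrying HIG-tagged alpha-DG that lacks glycosylation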
CSN inh – blocks human CSN-mediated cullin deneddylation | actives 0.38% (n = 360,000) | Purified CSN, SCF-Nedd8-OG deneddylation, fluorescence polarization | Q92905 | inhibition, % at 12.5 µM;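 active = pattern-corrected inhibition above about 35%, with an unprinted fluorescence ratio check between 0.5 and 1.5, limit read from the data, passing the limit was not always enough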;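 note: 0% = enzyme with substrate and 100% = substrate without enzyme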
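Assay system: purified human Csn5 enzyme expressed in HEK293T cells; measure: % inhibition; also added: SCFSkp2-Nedd8OG substrate at 10 nM final; technique: fluorescence polarization; times: reaction 90 min, room temperature; medium: Tris buffer pH 7.5, NaCl, DTT, Tween-20, trehalose, ovalbumin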
CSN5 deneddyl – Csn5 (human) deneddylation inhibition, single-concentration validation; shares compounds with CSN inh; Csn5 deneddylation of SCF-Nedd8OG, fluorescence polarization, 90 min; inhibition, % at 16.6 µM; actives 62% (n = 540); AID 720654; in the data active = inhibition above about 50%;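 note: 0% = DMSO with enzyme and 100% = no enzyme wells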
MMP2 cntr CSN – MMP-2 (human) inhibition, counter-screen for CSN hits | shares compounds with CSN inh | recombinant MMP-2, FRET substrate fluorescence, 60 min | inhibition, % at 16.6 µM | actives 33% (n = 540) | AID 720655;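 active = corrected plate-normalized z-score of 5 or more, or -5 or less, or inhibition of 15% or more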;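 note: plate controls were DMSO wells with enzyme for no effect and buffer wells lacking MMP-2 for full effect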
Target sequence (P08253 whole entry, looked up): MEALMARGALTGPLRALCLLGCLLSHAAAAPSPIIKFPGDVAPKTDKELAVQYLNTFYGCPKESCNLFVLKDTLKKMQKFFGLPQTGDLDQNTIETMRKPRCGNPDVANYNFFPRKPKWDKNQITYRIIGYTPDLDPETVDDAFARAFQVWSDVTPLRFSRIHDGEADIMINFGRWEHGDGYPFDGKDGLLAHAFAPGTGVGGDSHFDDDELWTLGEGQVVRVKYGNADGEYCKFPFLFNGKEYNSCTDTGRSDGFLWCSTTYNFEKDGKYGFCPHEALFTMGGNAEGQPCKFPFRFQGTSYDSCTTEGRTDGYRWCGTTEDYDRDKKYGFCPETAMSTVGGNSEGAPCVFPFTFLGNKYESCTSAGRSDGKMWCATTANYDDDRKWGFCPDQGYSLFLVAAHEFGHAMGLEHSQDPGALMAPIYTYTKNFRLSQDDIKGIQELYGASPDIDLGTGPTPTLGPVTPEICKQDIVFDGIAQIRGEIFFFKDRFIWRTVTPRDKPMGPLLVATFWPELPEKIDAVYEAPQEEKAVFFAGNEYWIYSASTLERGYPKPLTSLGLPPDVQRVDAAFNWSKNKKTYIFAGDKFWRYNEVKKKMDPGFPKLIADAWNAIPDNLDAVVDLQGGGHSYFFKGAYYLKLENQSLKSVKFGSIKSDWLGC
Thrombin counter – thrombin (bovine) inhibition, counter-screen for CSN hits. bovine thrombin cleavage of Ub4-pepOG, fluorescence polarization. inhibition, % at 16.6 µM. shares compounds with CSN inh. actives 49% (n = 540). AID 720656;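 active = inhibition at or above a set limit, with a fluorescence interference ratio between 0.5 and a set maximum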
* = called active by the depositor; . = not tested or not shown; + = active, no number.

SMILES	NR1D1 modulator	HNF4A DNA FP	aDG glyco act	CSN inh	CSN5 deneddyl	MMP2 cntr CSN	Thrombin counter
Cc1ccc(C)c(NC(=O)CN2C(=O)CCSc3ccccc32)c1	-2	.	.	.	.	.	.
CN1CCN(C2=C(Cl)C(=O)N(c3ccc(Cl)cc3)C2=O)CC1	.	3	0	0	.	.	.
CCN1/C(=C/c2sc(-c3ccccc3C)c[n+]2C)Sc2ccccc21	-1	1	1	6	.	.	.
CCCc1cc(=O)oc2cc(OCC(=O)Nc3ccc(S(N)(=O)=O)cc3)ccc12	11	-34	0	104*	-3	46*	32*
CCOC(=O)CSc1nc(N)c(C#N)cc1C#N	-2	9	0	-1	.	.	.
COc1cc2sc3cc(NCC[C@@H]4CCCN4C)ccc3c(=O)c2cc1OC	-31	21	0	36*	109*	8	-15
CC(=O)OCC(=O)[C@@]1(O)CCC2C3CCC4=CC(=O)C=C[C@]4(C)[C@@]3(Cl)[C@@H](Cl)C[C@@]21C (stereo partly drawn)	-3	.	.	.	.	.	.
Cc1cc(N)c2cc(NC(=O)/C=C/c3ccccc3Cl)ccc2n1	.	37*	0	108*	-39	54*	-5
O=C(O)CC(C(=O)O)N1C(=O)/C(=C/C=C/c2ccco2)SC1=S (stereo not drawn)	5	-41	0	48*	38	34*	49*
O=C(CCCCCn1c(=S)[nH]c2ccccc2c1=O)NCc1ccc2c(c1)OCO2	4	2	0	8	.	.	.
CCCCCCCCN1C(=O)[C@@H](CC(=O)NCc2ccc(OC)c(OC)c2)C[C@@]2(C(=O)OC)C1=C[C@H](C(C)C)O[C@@H]2C1CC1	3	.	.	.	.	.	.
CC1=NN(c2ccc(C)cc2)C(=O)/C1=C\C=C\c1ccccc1	0	2	0	10	.	.	.
O=C(CCCN1C(=O)c2ccccc2C1=O)NCc1ccc(F)cc1	-1	-1	0	2	.	.	.
CN(C(=O)COC(=O)c1cc(-c2ccccc2Cl)nc2ccccc12)C1CCS(=O)(=O)C1 (stereo not drawn)	-3	2	0	-14	.	.	.
COc1cc2c(oc(=O)c3cc(C)cc(OC)c32)c2c(C3OC(C)C(O)C(C)(O)C3O)ccc(O)c12 (stereo not drawn)	-22	-11	0	35*	107*	6	0
CC1=NN(c2ccccc2)C(c2ccco2)C1 (stereo not drawn)	3	4	0	-2	.	.	.
COc1ccc(-c2cc(C(=O)NCC3CCCO3)on2)cc1OC (stereo not drawn)	0	-4	0	3	.	.	.
Cc1cccc(N=C2NC(=O)/C(=C/C=C/c3ccco3)S2)c1C	-29	-18	0	58*	63*	18*	38*
Cc1ccc(C(=O)O)cc1-c1ccc(/C=C2/NC(=O)N(c3ccccc3)C2=O)o1	-12	-24	0	41*	.	9	21*
CC1=NN2C(=N)/C(=C\c3cc(C)n(-c4ccccc4)c3C)C(=O)N=C2S1	-5	10	0	5	.	.	.
CC1=NN(c2nc(N)nc(/C(C#N)=C/c3ccc([N+](=O)[O-])o3)n2)C(C)(C)C1	1	96*	0	42*	96*	1	12
CCOc1cc(/C=N/NC(=O)c2ccc(-c3csc(Nc4ccc(C)cc4)n3)cc2)ccc1OCC(=O)O	-6	-15	0	49*	45	30*	-5
CN1Cc2nnn(Cc3ccccc3)c2-c2ccccc2S1(=O)=O	0	.	.	.	.	.	.
O=[N+]([O-])c1ccc(C2=NN(c3ccccc3)C(c3ccco3)C2)cc1 (stereo not drawn)	1	78	0	63*	176*	-12	19
O=c1c2ccccc2n(Cc2ccno2)n1[C@@H](Cc1ccccc1)Cn1cc(C2CCCC2)nn1	6	.	.	.	.	.	.
SMILES	NR1D1 modulator	HNF4A DNA FP	aDG glyco act	CSN inh	CSN5 deneddyl	MMP2 cntr CSN	Thrombin counter
CCOc1ccc(-n2c(SCC(=O)Nc3ccc4c(c3)OCCO4)nnc2-c2ccncc2)cc1	3	.	.	.	.	.	.
Fc1cccc(Cc2c(-c3ccco3)nc3c4ccccc4ccn23)c1	-6	16	0	49*	69*	5	20*
O=S1(=O)c2c(cccc2N2CCSCC2)Oc2ccccc2CN1Cc1cn(Cc2cccc(C(F)(F)F)c2)nn1	6	.	.	.	.	.	.
O=C1NC(=Nc2ccccc2)S/C1=C\C=C\c1ccco1	-33	13	0	74*	80*	10	14
COC1=C/C(=C/c2c(N)n3cc(C)sc3nc2=O)C=CC1=O	17	66*	0	78*	66*	-8	62*
Cc1cc(/C=C2/SC(=S)N(c3cccc(Cl)c3)C2=O)c(C)n1-c1cccnc1	-1	43*	3	47*	128*	-1	8
Cc1ccc(C)c(N/C=C(\C#N)c2nc3ccccc3o2)c1	5	4	0	4	.	.	.
CC1=C(C(=O)OC(C)C)C(c2ccc(Cl)cc2)n2c(sc(=Cc3ccc(OCC(=O)O)cc3)c2=O)=N1 (stereo not drawn)	-14	-15	0	84*	21	10	26*
O=C1C=C(NCc2ccccc2)c2ccccc2C1=O	-5	0	8.7*	72*	77*	9	-24
Cn1ccc2cc3c(cc21)CCN3C(=O)Nc1cccnc1	-31	24	0	102*	61*	-41*	3
O=C(O)COc1ccc(/C=N/NC(=O)c2ccc(-c3csc(Nc4ccc(Cl)cc4)n3)cc2)cc1	-25	-91	0	93*	98*	16*	-7
COc1ccc(OCC(C)CN2CCC(C(O)(c3ccccc3)c3ccccc3)CC2)cc1 (stereo not drawn)	1	.	.	.	.	.	.
COc1cccc(N=Cc2c(O)n(-c3cccc(C)n3)c(=O)c3ccccc23)c1	-3	0	0	1	.	.	.
CC1CCN(c2ccc(C(=O)O)cc2NS(=O)(=O)c2ccc(C(C)(C)C)cc2)CC1	-2	.	.	.	.	.	.
Cc1ccc(-n2c(SCC(=O)NN=Cc3ccc(-c4ccccc4)cc3)nnc2-c2ccccc2)cc1	-5	.	.	.	.	.	.
CN1C(=S)N(c2cccnc2)C(=O)/C1=C\c1ccc(N(C)C)cc1	7	76*	0	47*	68*	-10	22*
O=C1C(=C(I)I)c2ccccc2-c2ccccc21	-15	0	0	52*	63*	10	-36
O=C(CSc1nnc(-c2cccs2)o1)c1cccc([N+](=O)[O-])c1	-4	.	.	.	.	.	.

Screens deposited in PubChem by Sanford-Burnham Center for Chemical Genomics.
